Reference: ChEMBL document CHEMBL4011617, “Ugi Reaction-Derived α-Acyl Aminocarboxamides Bind to Phosphatidylinositol 3-Kinase-Related Kinases, Inhibit HSF1-Dependent Heat Shock Response, and Induce Apoptosis in Multiple Myeloma Cells” (J Med Chem, 2017)
Activity calls are given as the source filed them. The rule behind the calls is not given here.

What was measured:
[1] = tested on: INA-6; assay: Inhibition of heat shock response in human INA-6 cells assessed as reduction in HSF-1 mediated upregulation of the heat shock protein HSP72 at 50 uM preincubated for 4 hrs followed by HSP90 inhibitor and HSR inducer NVP-AUY922 addition measured after 4 hrs by ELISA; format: functional, cell-based
How it was run: (§1)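 HSP72 quantified by ELISA in the same protein lysates used for Western blots. INA-6 cells received compound for 4 h, then NVP-AUY922 co-treatment for 4 h more to stimulate HSF1. DMSO-only and NVP-AUY922-only cells served as negative and positive controls.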

[2] = tested on: INA-6; assay: Inhibition of heat shock response in human INA-6 cells assessed as reduction in HSF-1 mediated upregulation of the heat shock protein HSP27 at 50 uM preincubated for 4 hrs followed by HSP90 inhibitor and HSR inducer NVP-AUY922 addition measured after 4 hrs by ELISA; format: functional, cell-based
[3] = tested on: INA-6; assay: Inhibition of heat shock response in human INA-6 cells assessed as reduction in HSF-1 mediated upregulation of the heat shock protein HSP27 at 50 uM preincubated for 4 hrs followed by HSP90 inhibitor and HSR inducer NVP-AUY922 addition measured after 4 hrs by Western blot method; format: functional, cell-based
How it was run: (§2)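 INA-6 myeloma cells pretreated with test compound for 4 h, then co-treated with the HSP90 inhibitor/HSR inducer NVP-AUY922 for a further 4 h. Cells harvested; HSP72, HSP27, HSF1 or phospho-HSF1 probed by Western blot with β-actin as loading control. DMSO-only cells were the negative control; NVP-AUY922-only cells were the positive control.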

[4] = tested on: INA-6; assay: Inhibition of heat shock response in human INA-6 cells assessed as reduction in HSF-1 mediated upregulation of the heat shock protein HSP72 at 50 uM preincubated for 4 hrs followed by HSP90 inhibitor and HSR inducer NVP-AUY922 addition measured after 4 hrs by Western blot method; format: functional, cell-based; how it was run: as §2
[5] = tested on: INA-6; assay: Downregulation of NVP-AUY922-induced HSF-1 protein expression in human INA-6 cells at 50 uM preincubated for 4 hrs followed by NVP-AUY922 addition measured after 4 hrs by Western blot method; format: functional, cell-based; how it was run: as §2
[6] = molecular target: Heat shock factor protein 1 (Homo sapiens) (UniProt Q00613); assay: (§3) Inhibition of NVP-AUY922-induced HSF-1 phosphorylation at S326 residue in human INA-6 cells at 50 uM preincubated for 4 hrs followed by NVP-AUY922 addition measured after 4 hrs by Western blot method; format: cell-based; how it was run: as §2
[7] = tested on: INA-6; assay: Induction of apoptosis in human INA-6 cells at 6.3 to 8.6 uM after 72 hrs by annexin V-FITC/propidium iodide staining-based flow cytometry method; format: functional, cell-based
How it was run: (§4)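 INA-6 cells incubated three days with DMSO or increasing compound concentrations. Viability read by annexin V-FITC/propidium iodide staining and flow cytometry. Double-negative (viable) fractions used to fit dose-response curves from three independent experiments; mean ± SD reported.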

[8] = tested on: INA-6; assay: Inhibition of heat shock response in human INA-6 cells assessed as reduction in HSF-1 mediated upregulation of the heat shock protein HSP27 at 12.5 uM preincubated for 4 hrs followed by HSP90 inhibitor and HSR inducer NVP-AUY922 addition measured after 4 hrs by ELISA; format: functional, cell-based
[9] = tested on: INA-6; assay: Inhibition of heat shock response in human INA-6 cells assessed as reduction in HSF-1 mediated upregulation of the heat shock protein HSP72 at 12.5 uM preincubated for 4 hrs followed by HSP90 inhibitor and HSR inducer NVP-AUY922 addition measured after 4 hrs by ELISA; format: functional, cell-based; how it was run: as §1
[10] = tested on: INA-6; assay: Inhibition of heat shock response in human INA-6 cells assessed as reduction in HSF-1 mediated upregulation of the heat shock protein HSP72 at 12.5 uM preincubated for 4 hrs followed by HSP90 inhibitor and HSR inducer NVP-AUY922 addition measured after 4 hrs by Western blot method; format: functional, cell-based; how it was run: as §2
[11] = tested on: INA-6; assay: Effect on NVP-AUY922-induced HSF-1 mRNA expression in human INA-6 cells at 12.5 uM preincubated for 4 hrs followed by NVP-AUY922 addition measured after 4 hrs by RT-PCR method; format: functional, cell-based
How it was run: (§5)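 INA-6 cells exposed to compound for 4 h, then co-treated with 10 nM NVP-AUY922 for another 4 h. Total RNA isolated; HSP27, HSP72 and HSF1 transcripts measured by real-time PCR and normalized to α-tubulin. Means and standard deviations from three independent experiments.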

[12] = tested on: INA-6; assay: Inhibition of heat shock response in human INA-6 cells assessed as reduction in HSF-1 mediated upregulation of the heat shock protein HSP27 at 12.5 uM preincubated for 4 hrs followed by HSP90 inhibitor and HSR inducer NVP-AUY922 addition measured after 4 hrs by Western blot method; format: functional, cell-based; how it was run: as §2
[13] = tested on: INA-6; assay: Effect on NVP-AUY922-induced HSF-1 mRNA expression in human INA-6 cells at 50 uM preincubated for 4 hrs followed by NVP-AUY922 addition measured after 4 hrs by RT-PCR method; format: functional, cell-based; how it was run: as §5
[14] = molecular target: DNA-dependent protein kinase catalytic subunit (Homo sapiens) (UniProt P78527); assay: Binding affinity to PRKDC protein in human INA-6 cells after 3 hrs by nanoLC-MS/MS method; format: cell-based
How it was run: (§6)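 The biotinylated inhibitor was loaded on streptavidin beads, with empty beads as the control. Eluates were trypsin-digested and run by nanoLC-MS/MS. Inhibitor/control ratios came from label-free quantification, taken as medians of five biological replicates. Enrichment was called at Benjamini-Hochberg-adjusted limma p < 0.02.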

[15] = molecular target: CCR4-NOT transcription complex subunit 9 (Homo sapiens) (UniProt Q92600); assay: Binding affinity to RCD1 protein in human INA-6 cells after 3 hrs by nanoLC-MS/MS method; format: cell-based; how it was run: as §6
[16] = molecular target: CCR4-NOT transcription complex subunit 7 (Homo sapiens) (UniProt Q9UIV1); assay: Binding affinity to CCR4-NOT transcription complex subunit 7 in human INA-6 cells after 3 hrs by nanoLC-MS/MS method; format: cell-based; how it was run: as §6
[17] = molecular target: Serine/threonine-protein kinase ATR (Homo sapiens) (UniProt Q13535); assay: Binding affinity to ATR protein in human INA-6 cells after 3 hrs by nanoLC-MS/MS method; format: cell-based; how it was run: as §6
[18] = molecular target: Serine/threonine-protein kinase mTOR (Homo sapiens) (UniProt P42345); assay: Binding affinity to mTOR protein in human INA-6 cells after 3 hrs by nanoLC-MS/MS method; format: cell-based; how it was run: as §6
[19] = molecular target: Serine-protein kinase ATM (Homo sapiens) (UniProt Q13315); assay: Binding affinity to ATM protein in human INA-6 cells after 3 hrs by nanoLC-MS/MS method; format: cell-based; how it was run: as §6
[20] = molecular target: CCR4-NOT transcription complex subunit 3 (Homo sapiens) (UniProt O75175); assay: Binding affinity to CCR4-NOT transcription complex subunit 3 in human INA-6 cells after 3 hrs by nanoLC-MS/MS method; format: cell-based; how it was run: as §6
[21] = molecular target: CCR4-NOT transcription complex subunit 1 (Homo sapiens) (UniProt A5YKK6); assay: Binding affinity to CCR4-NOT transcription complex subunit 1 in human INA-6 cells after 3 hrs by nanoLC-MS/MS method; format: cell-based; how it was run: as §6
[22] = molecular target: CCR4-NOT transcription complex subunit 2 (Homo sapiens) (UniProt Q9NZN8); assay: Binding affinity to CCR4-NOT transcription complex subunit 2 in human INA-6 cells after 3 hrs by nanoLC-MS/MS method; format: cell-based; how it was run: as §6
[23] = molecular target: CCR4-NOT transcription complex subunit 6-like (Homo sapiens) (UniProt Q96LI5); assay: Binding affinity to CCR4-NOT transcription complex subunit 6-like in human INA-6 cells after 3 hrs by nanoLC-MS/MS method; format: cell-based; how it was run: as §6
[24] = molecular target: T1, Heat shock factor protein 1 (Homo sapiens) (UniProt Q00613); assay: as §3; format: cell-based; how it was run: as §2; remark: listed apart in the source
T1 sequence (whole entry): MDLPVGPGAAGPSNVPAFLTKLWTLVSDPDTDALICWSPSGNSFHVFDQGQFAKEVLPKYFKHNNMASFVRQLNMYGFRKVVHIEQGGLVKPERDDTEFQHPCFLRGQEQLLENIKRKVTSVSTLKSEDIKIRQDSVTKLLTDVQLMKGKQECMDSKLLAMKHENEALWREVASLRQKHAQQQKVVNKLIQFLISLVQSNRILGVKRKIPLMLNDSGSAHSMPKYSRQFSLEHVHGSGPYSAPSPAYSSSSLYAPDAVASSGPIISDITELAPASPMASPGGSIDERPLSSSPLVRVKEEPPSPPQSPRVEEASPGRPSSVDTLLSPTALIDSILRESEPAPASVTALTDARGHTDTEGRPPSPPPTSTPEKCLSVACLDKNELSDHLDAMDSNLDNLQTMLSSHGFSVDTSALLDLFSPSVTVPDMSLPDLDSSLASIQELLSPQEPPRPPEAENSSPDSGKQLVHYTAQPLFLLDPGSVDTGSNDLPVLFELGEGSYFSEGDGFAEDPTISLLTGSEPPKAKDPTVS

[25] = tested on: INA-6; assay: Induction of apoptosis in human INA-6 cells up to 50 uM after 72 hrs by annexin V-FITC/propidium iodide staining-based flow cytometry method; format: functional, cell-based; how it was run: as §4

Sequence of Serine-protein kinase ATM (Homo sapiens) (Q13315 whole entry): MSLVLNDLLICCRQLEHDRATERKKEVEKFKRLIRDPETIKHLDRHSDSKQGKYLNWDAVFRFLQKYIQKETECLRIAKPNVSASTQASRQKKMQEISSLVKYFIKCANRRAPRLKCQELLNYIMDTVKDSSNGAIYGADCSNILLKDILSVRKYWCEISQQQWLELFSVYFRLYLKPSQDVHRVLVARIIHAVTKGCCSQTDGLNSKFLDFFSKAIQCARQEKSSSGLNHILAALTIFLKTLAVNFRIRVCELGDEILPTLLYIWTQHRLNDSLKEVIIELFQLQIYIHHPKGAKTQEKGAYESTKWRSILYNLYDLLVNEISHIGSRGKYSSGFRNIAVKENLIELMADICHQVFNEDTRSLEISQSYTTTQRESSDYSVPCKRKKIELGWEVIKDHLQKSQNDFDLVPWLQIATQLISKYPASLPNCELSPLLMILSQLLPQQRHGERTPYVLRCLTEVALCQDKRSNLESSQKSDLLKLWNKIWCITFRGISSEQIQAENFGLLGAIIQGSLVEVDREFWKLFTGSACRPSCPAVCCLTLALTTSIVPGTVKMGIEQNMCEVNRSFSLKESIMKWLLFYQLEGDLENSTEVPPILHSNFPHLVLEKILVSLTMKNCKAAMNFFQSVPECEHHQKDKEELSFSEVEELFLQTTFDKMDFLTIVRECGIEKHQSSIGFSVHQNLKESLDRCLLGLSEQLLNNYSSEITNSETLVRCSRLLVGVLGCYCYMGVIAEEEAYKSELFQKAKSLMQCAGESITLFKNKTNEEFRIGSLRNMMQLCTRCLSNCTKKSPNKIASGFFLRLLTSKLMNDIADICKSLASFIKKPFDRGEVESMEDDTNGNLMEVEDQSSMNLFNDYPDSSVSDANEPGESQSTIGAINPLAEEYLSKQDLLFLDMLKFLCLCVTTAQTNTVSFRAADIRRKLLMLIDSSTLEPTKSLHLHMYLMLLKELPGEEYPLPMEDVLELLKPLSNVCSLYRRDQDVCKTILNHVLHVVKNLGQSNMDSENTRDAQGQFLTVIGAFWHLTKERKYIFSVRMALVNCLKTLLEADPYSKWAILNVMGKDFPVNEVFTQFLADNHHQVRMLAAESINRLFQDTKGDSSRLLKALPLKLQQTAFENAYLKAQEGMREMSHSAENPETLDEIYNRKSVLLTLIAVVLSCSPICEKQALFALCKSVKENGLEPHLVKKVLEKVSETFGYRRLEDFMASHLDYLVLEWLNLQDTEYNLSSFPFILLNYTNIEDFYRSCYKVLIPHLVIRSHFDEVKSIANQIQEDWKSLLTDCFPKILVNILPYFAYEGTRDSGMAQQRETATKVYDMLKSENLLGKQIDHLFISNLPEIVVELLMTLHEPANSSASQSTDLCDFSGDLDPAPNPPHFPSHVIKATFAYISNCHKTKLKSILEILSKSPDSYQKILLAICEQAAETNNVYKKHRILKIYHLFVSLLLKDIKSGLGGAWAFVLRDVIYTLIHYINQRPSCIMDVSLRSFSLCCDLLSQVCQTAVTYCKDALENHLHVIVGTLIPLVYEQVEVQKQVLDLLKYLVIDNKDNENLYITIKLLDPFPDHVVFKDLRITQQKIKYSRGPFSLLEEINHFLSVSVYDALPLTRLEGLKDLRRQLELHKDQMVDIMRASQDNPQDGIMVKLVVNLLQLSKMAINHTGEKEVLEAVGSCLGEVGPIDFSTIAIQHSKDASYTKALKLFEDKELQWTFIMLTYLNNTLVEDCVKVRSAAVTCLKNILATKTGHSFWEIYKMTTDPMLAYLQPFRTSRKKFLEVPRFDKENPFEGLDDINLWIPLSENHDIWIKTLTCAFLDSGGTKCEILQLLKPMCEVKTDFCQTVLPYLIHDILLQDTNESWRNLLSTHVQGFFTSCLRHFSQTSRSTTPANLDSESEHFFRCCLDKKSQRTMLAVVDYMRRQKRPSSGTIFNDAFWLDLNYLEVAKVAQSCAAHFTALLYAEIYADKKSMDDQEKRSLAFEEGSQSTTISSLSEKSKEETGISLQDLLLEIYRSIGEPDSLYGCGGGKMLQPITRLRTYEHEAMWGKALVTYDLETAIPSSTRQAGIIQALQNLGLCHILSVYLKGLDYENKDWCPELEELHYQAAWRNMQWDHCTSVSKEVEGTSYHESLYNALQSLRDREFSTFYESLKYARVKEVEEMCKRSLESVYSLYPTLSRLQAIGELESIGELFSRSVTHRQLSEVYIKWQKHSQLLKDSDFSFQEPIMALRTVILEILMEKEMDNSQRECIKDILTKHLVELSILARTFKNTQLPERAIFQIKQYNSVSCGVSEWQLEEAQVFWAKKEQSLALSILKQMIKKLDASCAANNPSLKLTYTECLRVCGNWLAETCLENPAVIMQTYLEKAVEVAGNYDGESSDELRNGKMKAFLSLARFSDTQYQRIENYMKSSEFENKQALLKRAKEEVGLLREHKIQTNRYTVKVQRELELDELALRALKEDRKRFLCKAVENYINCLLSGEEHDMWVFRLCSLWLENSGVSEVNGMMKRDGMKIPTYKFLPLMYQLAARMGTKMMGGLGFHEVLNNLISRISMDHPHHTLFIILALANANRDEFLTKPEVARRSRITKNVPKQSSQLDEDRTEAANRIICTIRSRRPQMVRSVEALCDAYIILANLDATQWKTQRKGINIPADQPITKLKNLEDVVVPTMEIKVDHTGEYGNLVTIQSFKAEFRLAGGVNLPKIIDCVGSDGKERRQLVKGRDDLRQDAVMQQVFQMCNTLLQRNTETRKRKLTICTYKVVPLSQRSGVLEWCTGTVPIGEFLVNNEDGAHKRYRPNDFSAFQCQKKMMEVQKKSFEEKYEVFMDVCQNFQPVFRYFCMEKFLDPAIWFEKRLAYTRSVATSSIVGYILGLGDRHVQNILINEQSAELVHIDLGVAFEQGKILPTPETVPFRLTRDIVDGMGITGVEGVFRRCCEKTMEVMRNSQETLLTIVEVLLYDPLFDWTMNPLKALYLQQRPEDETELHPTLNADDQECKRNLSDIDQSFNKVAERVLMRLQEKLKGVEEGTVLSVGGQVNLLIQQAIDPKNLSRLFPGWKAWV
Sequence of CCR4-NOT transcription complex subunit 7 (Homo sapiens) (Q9UIV1 whole entry, one chain of several): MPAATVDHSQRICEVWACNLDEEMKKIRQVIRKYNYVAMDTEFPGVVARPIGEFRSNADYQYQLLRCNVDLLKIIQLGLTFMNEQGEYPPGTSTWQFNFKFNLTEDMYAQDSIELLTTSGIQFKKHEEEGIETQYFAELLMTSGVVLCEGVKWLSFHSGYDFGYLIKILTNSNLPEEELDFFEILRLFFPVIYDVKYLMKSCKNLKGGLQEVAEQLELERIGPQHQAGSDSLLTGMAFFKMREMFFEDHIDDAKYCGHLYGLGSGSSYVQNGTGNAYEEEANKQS
Sequence of CCR4-NOT transcription complex subunit 2 (Homo sapiens) (Q9NZN8 whole entry, one chain of several): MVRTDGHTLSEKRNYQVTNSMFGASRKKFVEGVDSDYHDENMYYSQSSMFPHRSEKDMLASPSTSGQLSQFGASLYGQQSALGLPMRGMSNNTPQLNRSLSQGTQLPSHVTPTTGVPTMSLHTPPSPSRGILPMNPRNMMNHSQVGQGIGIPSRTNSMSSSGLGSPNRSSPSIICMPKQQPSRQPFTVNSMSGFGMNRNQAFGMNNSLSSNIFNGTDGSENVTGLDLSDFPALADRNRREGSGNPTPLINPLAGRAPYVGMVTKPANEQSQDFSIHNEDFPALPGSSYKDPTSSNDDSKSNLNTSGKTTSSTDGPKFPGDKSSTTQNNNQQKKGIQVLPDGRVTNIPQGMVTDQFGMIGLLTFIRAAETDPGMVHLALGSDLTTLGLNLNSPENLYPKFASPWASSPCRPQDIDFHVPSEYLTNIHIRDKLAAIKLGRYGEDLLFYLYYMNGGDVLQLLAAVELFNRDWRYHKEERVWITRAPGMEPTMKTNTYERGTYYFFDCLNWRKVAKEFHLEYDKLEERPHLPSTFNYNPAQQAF
Sequence of CCR4-NOT transcription complex subunit 3 (Homo sapiens) (O75175 whole entry, one chain of several): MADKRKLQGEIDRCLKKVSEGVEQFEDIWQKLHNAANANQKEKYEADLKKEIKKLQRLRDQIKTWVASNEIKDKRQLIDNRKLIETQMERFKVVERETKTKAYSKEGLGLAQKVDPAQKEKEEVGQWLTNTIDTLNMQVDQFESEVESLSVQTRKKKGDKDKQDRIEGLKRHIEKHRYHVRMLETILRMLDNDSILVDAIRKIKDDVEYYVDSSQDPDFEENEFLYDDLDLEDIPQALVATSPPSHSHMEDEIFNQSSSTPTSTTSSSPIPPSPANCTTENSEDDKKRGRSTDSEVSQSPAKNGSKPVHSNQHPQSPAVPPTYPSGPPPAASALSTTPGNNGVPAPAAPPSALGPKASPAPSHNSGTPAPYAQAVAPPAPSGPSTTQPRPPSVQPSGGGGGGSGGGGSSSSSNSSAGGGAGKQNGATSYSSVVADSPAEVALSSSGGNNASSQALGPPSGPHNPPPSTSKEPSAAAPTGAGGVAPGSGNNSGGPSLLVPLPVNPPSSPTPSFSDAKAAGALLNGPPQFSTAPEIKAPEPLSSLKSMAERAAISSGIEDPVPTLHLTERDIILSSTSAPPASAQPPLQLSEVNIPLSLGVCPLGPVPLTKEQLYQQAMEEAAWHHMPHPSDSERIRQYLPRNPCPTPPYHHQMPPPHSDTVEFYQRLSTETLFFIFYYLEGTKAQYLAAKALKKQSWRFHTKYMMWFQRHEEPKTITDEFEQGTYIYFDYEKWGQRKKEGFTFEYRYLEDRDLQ
Sequence of CCR4-NOT transcription complex subunit 9 (Homo sapiens) (Q92600 whole entry, one chain of several): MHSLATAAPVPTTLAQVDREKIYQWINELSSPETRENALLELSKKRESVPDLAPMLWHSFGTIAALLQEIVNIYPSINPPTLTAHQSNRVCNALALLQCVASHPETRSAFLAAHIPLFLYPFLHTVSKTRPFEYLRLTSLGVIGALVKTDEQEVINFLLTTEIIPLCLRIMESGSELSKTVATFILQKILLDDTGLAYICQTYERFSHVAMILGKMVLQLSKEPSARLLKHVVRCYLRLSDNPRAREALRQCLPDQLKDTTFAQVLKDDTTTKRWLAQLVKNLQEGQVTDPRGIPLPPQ

Compound | HSP72 upregulation inhibition (active/not active) [1] | heat shock response inhibition (active/not active) [2] | activity call (active/not active) for inhibition of HSP27 upregulation [3] | heat shock response inhibition (active/not active) [4] | Activity [5] | inhibition [24] | also measured
N-(2-(Benzylamino)-1-(2-bromophenyl)-2-oxoethyl)-N-cyclopropylcinnamamide | Active | Active | Active | Active | Active |  | inhibition [6]: Active
NCCOCCOCCNCCCCOc1ccc(CCC(=O)N(C2CC2)C(C(=O)NCc2ccccc2)c2ccc(Br)cc2)cc1 (racemic) |  |  |  |  |  |  | Activity [7]: Active; inhibition [8]: inactive; inhibition [9]: inactive; inhibition [10]: inactive; Activity [11]: inactive; inhibition [12]: inactive
O=C(NCc1ccccc1)C(c1ccc(O)cc1)N(C(=O)CCc1ccccc1)C1CC1 (racemic) | inactive | inactive | inactive | inactive |  |  | Activity [13]: inactive
O=C(CCCC[C@@H]1SC[C@@H]2NC(=O)N[C@@H]21)NCCOCCOCCNCCCCOc1ccc(CCC(=O)N(C2CC2)C(C(=O)NCc2ccccc2)c2ccc(Br)cc2)cc1 (mixture of isomers) | inactive | inactive | inactive |  |  |  | Activity [14]: Active; Activity [15]: Active; Activity [16]: Active; Activity [17]: Active; Activity [18]: Active; Activity [19]: Active; Activity [20]: Active; Activity [21]: Active; Activity [22]: Active; Activity [23]: Active
O=C(NCc1ccccc1)C(c1ccccc1)N(C(=O)/C=C/c1ccccc1)C1CC1 (racemic) | Active | Active | Active | Active | Active | Active | 
CN(C(=O)/C=C/c1ccccc1)C(C(=O)NCc1ccccc1)c1ccccc1Br (racemic) | Active | Active | Active | Active | Active | Active | 
COc1ccc(/C=C/C(=O)N(Cc2ccc(OC)cc2)C(C(=O)NCc2ccccc2)c2ccccc2Br)cc1 (racemic) | inactive |  | inactive | inactive |  |  | Activity [13]: inactive; Activity [25]: inactive
CCCN(C(=O)/C=C/c1ccc(OC)cc1)C(C(=O)NC1CCCCC1)c1ccccc1Br (racemic) | Active | Active | Active | Active | Active | Active | 
